Active and inactive are the calls of the source. The calls are words filed in the database; no cut-off is given here.
Columns and labels:
[1] = target: T1, Adenosine receptor A3 (Homo sapiens) (UniProt P0DMS8); assay: Displacement of [125I]N6-(4-amino-3-iodobenzyl)adenosine-50-N-methyluronamide from human recombinant A3AR expressed in CHO cells at 10 uM; assay type: cell-based
T1 sequence (whole entry): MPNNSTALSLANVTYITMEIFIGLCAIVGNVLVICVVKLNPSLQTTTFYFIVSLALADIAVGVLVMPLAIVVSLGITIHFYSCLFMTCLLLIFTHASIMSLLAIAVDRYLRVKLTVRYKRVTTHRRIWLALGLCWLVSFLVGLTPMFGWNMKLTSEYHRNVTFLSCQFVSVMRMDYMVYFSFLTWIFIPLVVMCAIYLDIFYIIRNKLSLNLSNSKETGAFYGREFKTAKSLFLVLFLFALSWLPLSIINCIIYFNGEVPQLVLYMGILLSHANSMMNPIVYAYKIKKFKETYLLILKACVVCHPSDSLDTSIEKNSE
Outline: (§1)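 Single-concentration radioligand displacement at 10 μM. Membranes came from CHO cells stably expressing human A1AR or A3AR, or HEK293 cells stably expressing human A2AAR. Agonist radioligands were [3H]N6-[(R)-1-methyl-2-phenylethyl]adenosine (A1), [3H]2-[p-(2-carboxyethyl)phenylethylamino]-5′-N-ethylcarboxamidoadenosine (A2A) and [125I]N6-(4-amino-3-iodobenzyl)adenosine-5′-N-methyluronamide (A3). Read-out was percent inhibition of binding.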

[2] = target: Adenosine receptor A2a (Homo sapiens) (UniProt P29274); assay: Displacement of [3H]2-[p-(2-carboxyethyl)phenylethylamino]-50-N-ethylcarboxamidoadenosine from human recombinant A2AR expressed in HEK293 cells at 10 uM; assay type: cell-based; outline: as §1
Chain of Adenosine receptor A2a (Homo sapiens) (P29274 whole entry): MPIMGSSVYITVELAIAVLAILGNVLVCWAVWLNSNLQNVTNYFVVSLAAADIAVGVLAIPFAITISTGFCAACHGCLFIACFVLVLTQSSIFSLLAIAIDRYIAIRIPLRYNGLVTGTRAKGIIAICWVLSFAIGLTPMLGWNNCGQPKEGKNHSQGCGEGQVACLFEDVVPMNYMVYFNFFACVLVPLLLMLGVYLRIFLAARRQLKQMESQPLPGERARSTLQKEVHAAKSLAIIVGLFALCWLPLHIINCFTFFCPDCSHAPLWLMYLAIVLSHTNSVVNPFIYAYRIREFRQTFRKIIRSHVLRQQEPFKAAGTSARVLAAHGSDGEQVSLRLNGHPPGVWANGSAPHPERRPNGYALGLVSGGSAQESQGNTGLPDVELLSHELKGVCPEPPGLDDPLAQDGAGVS

[3] = target: T2, Adenosine receptor A1 (Homo sapiens) (UniProt P30542); assay: Displacement of [3H]N6-[(R)-1-methyl-2-phenylethyl]adenosine from human recombinant A1AR expressed in CHO cells at 10 uM; assay type: cell-based; outline: as §1
T2 sequence (whole entry): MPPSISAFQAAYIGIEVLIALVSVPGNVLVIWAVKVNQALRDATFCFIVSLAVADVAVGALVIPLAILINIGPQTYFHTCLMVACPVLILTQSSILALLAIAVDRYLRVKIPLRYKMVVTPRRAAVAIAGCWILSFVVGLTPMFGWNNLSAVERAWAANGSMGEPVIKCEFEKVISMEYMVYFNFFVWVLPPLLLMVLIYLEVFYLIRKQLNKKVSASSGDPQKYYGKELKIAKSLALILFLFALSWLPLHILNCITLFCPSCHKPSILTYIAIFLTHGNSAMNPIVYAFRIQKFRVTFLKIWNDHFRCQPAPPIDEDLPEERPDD

[4] = target: T2, Adenosine receptor A1 (Homo sapiens); assay: Displacement of [3H]N6-[(R)-1-methyl-2-phenylethyl]adenosine from human recombinant A1AR expressed in CHO cells at 50 uM; assay type: cell-based
Outline: (§2)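 Percent inhibition of agonist radioligand binding measured at a single 50 μM test concentration. A1: CHO cell membranes with stably expressed human A1AR and [3H]N6-[(R)-1-methyl-2-phenylethyl]adenosine. A2A: HEK293 cell membranes with stably expressed human A2AAR and [3H]2-[p-(2-carboxyethyl)phenylethylamino]-5′-N-ethylcarboxamidoadenosine.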

[5] = target: Adenosine receptor A2a (Homo sapiens) (UniProt P29274); assay: Displacement of [3H]2-[p-(2-carboxyethyl)phenylethylamino]-50-N-ethylcarboxamidoadenosine from human recombinant A2AR expressed in HEK293 cells at 50 uM; assay type: cell-based; outline: as §2
Adenosine receptor A3 [6] = target: T3, Adenosine receptor A3 (Homo sapiens, UniProt P0DMS8); assay: Displacement of [125I]N6-(4-amino-3-iodobenzyl)adenosine-50-N-methyluronamide from human recombinant A3AR expressed in CHO cells; assay type: cell-based
T3 sequence (P0DMS8 whole entry): T1 sequence (whole entry)
Outline: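 Competition binding used membranes of CHO cells stably expressing human A3AR and the agonist radioligand [125I]N6-(4-amino-3-iodobenzyl)adenosine-5′-N-methyluronamide. IC50 values from competition curves were converted to Ki by Cheng-Prusoff. Values are mean ± S.E.M.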

[7] = target: T1, Adenosine receptor A3 (Homo sapiens); assay: (§3) Agonist activity at human recombinant A3AR expressed in CHO cells assessed as inhibition of forskolin-induced stimulation of cAMP production; assay type: functional, cell-based
Adenosine receptor A3 [8] = target: T3, Adenosine receptor A3; assay: as §3; assay type: functional, cell-based
[9] = target: T1, Adenosine receptor A3 (Homo sapiens); assay: Modulatory activity at human recombinant A3AR expressed in CHO cells assessed as inhibition of forskolin-induced stimulation of cAMP production; assay type: functional, cell-based
Outline: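 CHO cells stably expressing human A3AR were plated and grown 24 h, then washed in DMEM with 50 mM HEPES, pH 7.4. Compounds and/or agonist were added with rolipram (10 μM) and adenosine deaminase (3 units/mL). Forskolin (10 μM) was added at 45 min and incubation ran 15 more min. Cells were lysed in 0.1 M HCl. cAMP was measured by competitive binding of [3H]cAMP (2 nM) to protein kinase A, with a cAMP standard curve, filtration and scintillation counting.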

Compound	inhibition [1]	inhibition [2]	inhibition [3]	other results
CNC(=O)OC[C@@]1(O)CO[C@@H](n2cnc3c(N)ncnc32)[C@@H]1O	26%	10%	12%	
OC[C@]1(O)CO[C@@H](n2cnc3c(NCc4cccc(Cl)c4)ncnc32)[C@@H]1O	44%	15%	19%	
Nc1ncnc2c1ncn2[C@@H]1OC[C@@H](CO)[C@H]1O	7%			inhibition [4]: 74%; inhibition [5]: 76%
OC[C@@]1(O)CO[C@@H](n2cnc3c(NCc4cccc(I)c4)ncnc32)[C@@H]1O	48%	17%	27%	
Nc1ncnc2c1ncn2[C@H]1C[C@H](CO)CO1	7%			inhibition [4]: 0%
Nc1ncnc2c1ncn2[C@@H]1OC[C@@](O)(CO)[C@H]1O	10%			inhibition [4]: 0%; inhibition [5]: 64%
COc1ccc(Cl)cc1CNc1ncnc2c1ncn2[C@@H]1OC[C@@](O)(CO)[C@H]1O		14%	13%	Ki (Adenosine receptor A3 [6]): 3070 nM; Emax [7]: 50.9%; IC50 (Adenosine receptor A3 [8]): 1560 nM
CCNC(=O)OC[C@@H]1CO[C@@H](n2cnc3c(N)ncnc32)[C@@H]1O	8%	2%	7%	
Nc1ncnc2c1ncn2[C@@H]1OC[C@](O)(CO)[C@H]1O	35%	19%	6%	
Nc1ncnc2c1ncn2[C@@H]1OC[C@H](CO)[C@H]1O	32%	19%	6%	
COc1ccc(Cl)cc1CNc1ncnc2c1ncn2[C@@H]1OC[C@](O)(CO)[C@H]1O		17%	12%	Ki (Adenosine receptor A3 [6]): 978 nM; Activity [9]: inactive
Nc1ncnc2c1ncn2[C@H]1C[C@@H](CO)CO1	31%	15%	10%	
OC[C@]1(O)CO[C@@H](n2cnc3c(NCc4cccc(I)c4)ncnc32)[C@@H]1O	45%	22%	35%	
CCNC(=O)[C@@H]1CO[C@@H](n2cnc3c(N)ncnc32)[C@@H]1O	10%	9%	8%	
OC[C@@]1(O)CO[C@@H](n2cnc3c(NCc4cccc(Cl)c4)ncnc32)[C@@H]1O	43%	10%	10%	
Nc1c2ncn([C@@H]3OC[C@@](O)(CO)[C@H]3O)c2nc[n+]1Cc1cccc(Cl)c1	3%	12%	6%	
CCNC(=O)OC[C@]1(O)CO[C@@H](n2cnc3c(N)ncnc32)[C@@H]1O	6%	12%	9%	
